In ChEMBL document CHEMBL1122917, “Vinblastin-23-oyl amino acid derivatives: chemistry, physicochemical data, toxicity, and antitumor activities against P388 and L1210 leukemias” (J Med Chem, 1985):

How the values were obtained:
Format in all cases: functional
Mus musculus [1] = assay: Number of survivors on 60th day at dose 60 mg/kg/day in 10 mice implanted with P388 leukemia cell line; 0/10
Summary of the method: (§1)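 Female DBA2 mice inoculated iv on day 0 with 10^4 P388 cells; single iv treatment on day 1 with drug as sulfate salt in physiological saline. Survival followed; %ILS from all deaths and survivors as (T/C × 100) − 100, maximal MST 30 days; survivors counted on days 30 and 60. Most experiments confirmed three times.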

Mus musculus [2] = assay: Percent increase in life span at dose 80 mg/kg/day in 10 mice implanted with P388 leukemia cell line; summary of the method: as §1
Mus musculus [3] = assay: Percent increase in life span at dose 40 mg/kg/day in 10 mice implanted with P388 leukemia cell line; summary of the method: as §1
Mus musculus [4] = assay: Number of survivors on 60th day at dose 80 mg/kg/day in 8 mice implanted with P388 leukemia cell line; 0/8
Mus musculus [5] = assay: Percent increase in life span at dose 60 mg/kg/day in 10 mice implanted with P388 leukemia cell line; summary of the method: as §1
Mus musculus [6] = assay: Number of survivors on 60th day at dose 40 mg/kg/day in 10 mice implanted with P388 leukemia cell line; 0/10
Mus musculus [7] = assay: Number of survivors on 30th day at dose 40 mg/kg/day in 10 mice implanted with P388 leukemia cell line; 0/10
Mus musculus [8] = assay: Number of survivors on 30th day at dose 80 mg/kg/day in 8 mice implanted with P388 leukemia cell line; 0/8
Mus musculus [9] = assay: Number of survivors on 30th day at dose 60 mg/kg/day in 10 mice implanted with P388 leukemia cell line; 0/10
Mus musculus [10] = assay: Percent increase in life span at dose 10 mg/kg/day in 10 mice implanted with P388 leukemia cell line; summary of the method: as §1
Mus musculus [11] = assay: Percent increase in life span at dose 7.5 mg/kg/day in 10 mice implanted with P388 leukemia cell line
Mus musculus [12] = assay: Percent increase in life span at dose 5 mg/kg/day in 10 mice implanted with P388 leukemia cell line; summary of the method: as §1
Mus musculus [13] = assay: Number of survivors on 60th day at dose 5 mg/kg/day in 10 mice implanted with P388 leukemia cell line; 0/10
Mus musculus [14] = assay: Number of survivors on 30th day at dose 5 mg/kg/day in 10 mice implanted with P388 leukemia cell line; 0/10
Mus musculus [15] = assay: Number of survivors on 60th day at dose 10 mg/kg/day in 10 mice implanted with P388 leukemia cell line; 0/10
Mus musculus [16] = assay: Number of survivors on 30th day at dose 10 mg/kg/day in 10 mice implanted with P388 leukemia cell line; 0/10
Mus musculus [17] = assay: Number of survivors on 60th day at dose 7.5 mg/kg/day in 10 mice implanted with P388 leukemia cell line; 0/10
Mus musculus [18] = assay: Number of survivors on 30th day at dose 7.5 mg/kg/day in 10 mice implanted with P388 leukemia cell line; 0/10
Mus musculus [19] = assay: Number of survivors on 60th day at dose 12.5 mg/kg/day in 10 mice implanted with P388 leukemia cell line
Mus musculus [20] = assay: Number of survivors on 60th day at dose 15 mg/kg/day in 10 mice implanted with P388 leukemia cell line
Mus musculus [21] = assay: Number of survivors on 60th day at dose 25 mg/kg/day in 10 mice implanted with P388 leukemia cell line
Mus musculus [22] = assay: Percent increase in life span at dose 12.5 mg/kg/day in 10 mice implanted with P388 leukemia cell line; summary of the method: as §1
Mus musculus [23] = assay: Percent increase in life span at dose 15 mg/kg/day in 10 mice implanted with P388 leukemia cell line; summary of the method: as §1
Mus musculus [24] = assay: Percent increase in life span at dose 25 mg/kg/day in 10 mice implanted with P388 leukemia cell line
Mus musculus [25] = assay: Percent increase in life span of DBA2 mice after inoculation with L1210 leukemia intravenously at a dose of 12.5 mg/kg per day; details: route intravenous
Summary of the method: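 Female DBA2 mice inoculated iv on day 0 with 10^4 L1210 cells; drugs given iv as sulfate salts in physiological saline, mostly once on day 1. %ILS from all deaths and survivors as (T/C × 100) − 100; survivors scored on days 30 and 60.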

Mus musculus [26] = assay: Number of survivors on 60th day at dose 5 mg/kg/day in 10 mice implanted with P388 leukemia cell line
Mus musculus [27] = assay: Number of survivors on 30th day at dose 25 mg/kg/day in 10 mice implanted with P388 leukemia cell line
Mus musculus [28] = assay: Number of survivors of DBA2 mice on 60th day after inoculation with L1210 leukemia cell line intravenously at a dose of 12.5 mg/kg/day; 0/10; details: route intravenous
Mus musculus [29] = assay: Number of survivors of DBA2 mice on 30th day after inoculation with L1210 leukemia cell line intravenously at a dose of 12.5 mg/kg/day; 0/10; details: route intravenous
Mus musculus [30] = assay: Number of survivors on 30th day at dose 5 mg/kg/day in 10 mice implanted with P388 leukemia cell line
Mus musculus [31] = assay: Number of survivors on 60th day at dose 10 mg/kg/day in 10 mice implanted with P388 leukemia cell line
Mus musculus [32] = assay: Number of survivors on 30th day at dose 12.5 mg/kg/day in 10 mice implanted with P388 leukemia cell line
Mus musculus [33] = assay: Number of survivors on 30th day at dose 10 mg/kg/day in 10 mice implanted with P388 leukemia cell line
Mus musculus [34] = assay: Number of survivors on 30th day at dose 15 mg/kg/day in 10 mice implanted with P388 leukemia cell line

Q: How did the Survivors (Mus musculus [1]) turn out when `CCCCCCCCOC(=O)[C@H](CC(C)C)NC(=O)[C@@]1(O)[C@H](O)[C@]2(CC)C=CCN3CC[C@@]4(c5cc([C@@]6(C(=O)OC)C[C@H]7C[N@](CCc8c6[nH]c6ccccc86)C[C@](O)(CC)C7)c(OC)cc5N(C)[C@@]14C)[C@@H]32` was run?
A: The Survivors was 0.

Q: And the ILS at 80 mg/kg/day (Mus musculus [2])?
A: Its ILS at 80 mg/kg/day is 9.5%.

Q: What about the ILS at 40 mg/kg/day (Mus musculus [3]) of the same compound?
A: The ILS at 40 mg/kg/day was -0.9%.

Q: What about the Survivors (Mus musculus [4]) of the same compound?
A: Its Survivors is 0.

Q: And the ILS at 60 mg/kg/day (Mus musculus [5])?
A: The ILS at 60 mg/kg/day was 7.8%.

Q: What about the Survivors (Mus musculus [6]) of the same compound?
A: Its Survivors is 0.

Q: What about the Survivors (Mus musculus [7]) of the same compound?
A: The Survivors was 0.

Q: What about the Survivors (Mus musculus [8]) of the same compound?
A: The Survivors was 0.

Q: And the Survivors (Mus musculus [9])?
A: Its Survivors is 0.

Q: How did the ILS at 10 mg/kg/day (Mus musculus [10]) turn out when `CCOC(=O)[C@H](CO)NC(=O)[C@@]1(O)[C@H](O)[C@]2(CC)C=CCN3CC[C@@]4(c5cc([C@@]6(C(=O)OC)C[C@H]7C[N@](CCc8c6[nH]c6ccccc86)C[C@](O)(CC)C7)c(OC)cc5N(C)[C@@]14C)[C@@H]32` was run?
A: The ILS at 10 mg/kg/day was 32%.

Q: And the ILS at 7.5 mg/kg/day (Mus musculus [11])?
A: Its ILS at 7.5 mg/kg/day is 26%.

Q: And the ILS at 5 mg/kg/day (Mus musculus [12])?
A: The ILS at 5 mg/kg/day was 16%.

Q: What about the Survivors (Mus musculus [13]) of the same compound?
A: The Survivors was 0.

Q: And the Survivors (Mus musculus [14])?
A: The Survivors was 0.

Q: What about the Survivors (Mus musculus [15]) of the same compound?
A: The Survivors was 0.

Q: What about the Survivors (Mus musculus [16]) of the same compound?
A: The Survivors was 0.

Q: What about the Survivors (Mus musculus [17]) of the same compound?
A: Its Survivors is 0.

Q: And the Survivors (Mus musculus [18])?
A: The Survivors was 0.

Q: What does the source list for `CCOC(=O)[C@H](C)NC(=O)[C@@]1(O)[C@H](O)[C@]2(CC)C=CCN3CC[C@@]4(c5cc([C@@]6(C(=O)OC)C[C@H]7C[N@](CCc8c6[nH]c6ccccc86)C[C@](O)(CC)C7)c(OC)cc5N(C)[C@@]14C)[C@@H]32`?
A: ILS at 10 mg/kg/day (Mus musculus [10]): 36.8%; Survivors (Mus musculus [19]): 1; Survivors (Mus musculus [20]): 0; Survivors (Mus musculus [21]): 1; ILS at 12.5 mg/kg/day (Mus musculus [22]): 46%; ILS at 15 mg/kg/day (Mus musculus [23]): 39%; ILS at 25 mg/kg/day (Mus musculus [24]): 63.8%; ILS at 5 mg/kg/day (Mus musculus [12]): 27.6%; ILS at 12.5 mg/kg/day (Mus musculus [25]): 50%; Survivors (Mus musculus [26]): 0; Survivors (Mus musculus [27]): 2; Survivors (Mus musculus [28]): 0; Survivors (Mus musculus [29]): 0; Survivors (Mus musculus [30]): 0; Survivors (Mus musculus [31]): 2; Survivors (Mus musculus [32]): 1; Survivors (Mus musculus [33]): 2; Survivors (Mus musculus [34]): 0
